Measured values published in ChEMBL document CHEMBL1136477, “beta-alanine dipeptides as MC4R agonists” (Bioorg Med Chem Lett, 2003).

Key:
Melanocortin receptor 4 [1] = target: T1, Melanocortin receptor 4 (Homo sapiens, UniProt P32245); test: Binding activity was measured using membranes of Hi5 cells expressing the human MC4R receptors; assay type: cell membranes, BTI-TN-5B1-4
[2] = Intrinsic activity was expressed as percent of maximal activity achieved by NDP-alpha-MSH.; assay type: functional
In short: (§1)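 HEK293 cells stably expressing human MC4R (MEM, G418, 10% heat-inactivated FBS) seeded 5×10^4 cells/well overnight. Then 10 min at 37 °C with 0.1 mM IBMX and increasing compound (1% DMSO final). After lysis, cAMP read by SPA kit. EC50 by non-linear regression. Intrinsic activity is % of NDP-a-MSH maximum. Run twice or three times in duplicate.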

Melanocortin receptor 4 [3] = target: T1, Melanocortin receptor 4; test: Stimulation of adenylate cyclase in HEK293 cells expressing the human MC4R receptor was determined by measuring cAMP accumulation using the RPA559 SPA assay; assay type: functional, cell-based; in short: as §1

T1 sequence (P32245 whole entry): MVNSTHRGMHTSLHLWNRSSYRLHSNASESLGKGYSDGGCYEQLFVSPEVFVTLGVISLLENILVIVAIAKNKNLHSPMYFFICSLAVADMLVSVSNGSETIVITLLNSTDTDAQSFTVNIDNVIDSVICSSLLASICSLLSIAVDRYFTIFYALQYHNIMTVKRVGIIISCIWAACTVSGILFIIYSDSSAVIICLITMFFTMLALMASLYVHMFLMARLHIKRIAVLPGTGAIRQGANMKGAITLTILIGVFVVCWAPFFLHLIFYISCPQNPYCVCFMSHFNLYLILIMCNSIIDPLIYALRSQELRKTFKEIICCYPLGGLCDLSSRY

SMILES	IC50 (Melanocortin receptor 4 [1])	Max stimulation [2]	EC50 (Melanocortin receptor 4 [3])
O=C(CCN1CCCCC1)NCCC(=O)N[C@H](Cc1ccc(Cl)cc1)C(=O)N1CCC(Cn2cncn2)(C2CCCCC2)CC1	12 nM	–	–
CC(C)(CN)C(=O)N[C@H](Cc1ccc(Cl)cc1)C(=O)N1CCC(Cn2cncn2)(C2CCCCC2)CC1	30 nM	–	–
O=C(N[C@H](Cc1ccc(Cl)cc1)C(=O)N1CCC(Cn2cncn2)(C2CCCCC2)CC1)[C@H]1CCCNC1	9 nM	–	–
NCCC(=O)N[C@H](Cc1ccc(Cl)cc1)C(=O)N1CCC(Cn2cncn2)(C2CCCCC2)CC1	16 nM	92%	170 nM
CN(C)CCC(=O)NCCC(=O)N[C@H](Cc1ccc(Cl)cc1)C(=O)N1CCC(Cn2cncn2)(C2CCCCC2)CC1	11 nM	–	–
CC(=O)NCCC(=O)N[C@H](Cc1ccc(Cl)cc1)C(=O)N1CCC(Cn2cncn2)(C2CCCCC2)CC1	12 nM	–	–
CN(C)CCC(=O)N[C@H](Cc1ccc(Cl)cc1)C(=O)N1CCC(Cn2cncn2)(C2CCCCC2)CC1	10 nM	98%	40 nM
COCC(=O)NCCC(=O)N[C@H](Cc1ccc(Cl)cc1)C(=O)N1CCC(Cn2cncn2)(C2CCCCC2)CC1	21 nM	–	–
O=C(C[C@@H]1CCCN1)N[C@H](Cc1ccc(Cl)cc1)C(=O)N1CCC(Cn2cncn2)(C2CCCCC2)CC1	22 nM	–	–
O=C(N[C@H](Cc1ccc(Cl)cc1)C(=O)N1CCC(Cn2cncn2)(C2CCCCC2)CC1)[C@@H]1CCCNC1	12 nM	–	–
O=C(CCNC(=O)[C@@H]1CCCNC1)N[C@H](Cc1ccc(Cl)cc1)C(=O)N1CCC(Cn2cncn2)(C2CCCCC2)CC1	25 nM	–	–
O=C(CCNC(=O)c1ccccc1)N[C@H](Cc1ccc(Cl)cc1)C(=O)N1CCC(Cn2cncn2)(C2CCCCC2)CC1	90 nM	–	–
O=C(CCNC(=O)C(F)(F)F)N[C@H](Cc1ccc(Cl)cc1)C(=O)N1CCC(Cn2cncn2)(C2CCCCC2)CC1	180 nM	–	–
O=C(CCNC(=O)[C@H]1CCCNC1)N[C@H](Cc1ccc(Cl)cc1)C(=O)N1CCC(Cn2cncn2)(C2CCCCC2)CC1	22 nM	–	–
CC(C)(N)CC(=O)N[C@H](Cc1ccc(Cl)cc1)C(=O)N1CCC(Cn2cncn2)(C2CCCCC2)CC1	18 nM	–	–
O=C(CCNCc1ccccc1)N[C@H](Cc1ccc(Cl)cc1)C(=O)N1CCC(Cn2cncn2)(C2CCCCC2)CC1	14 nM	–	–
O=C(CCN(Cc1ccccc1)Cc1ccccc1)N[C@H](Cc1ccc(Cl)cc1)C(=O)N1CCC(Cn2cncn2)(C2CCCCC2)CC1	110 nM	–	–
O=C(N[C@H](Cc1ccc(Cl)cc1)C(=O)N1CCC(Cn2cncn2)(C2CCCCC2)CC1)C1CNC1	16 nM	–	–
CNCCC(=O)N[C@H](Cc1ccc(Cl)cc1)C(=O)N1CCC(Cn2cncn2)(C2CCCCC2)CC1	10 nM	98%	70 nM
O=C(N[C@H](Cc1ccc(Cl)cc1)C(=O)N1CCC(Cn2cncn2)(C2CCCCC2)CC1)[C@H]1Cc2ccccc2CN1	–	99%	–
